In paper PMC7744997 (Clinical Infectious Diseases: An Official Publication of …, 2020):

Test: Laboratory safety in RSV-infected infants
Format: in vivo, human
Outline: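 Clinical laboratory tests were run in RSV-infected infants (>1 to ≤24 months) given oral drug or placebo once daily for 7 days. Abnormalities were graded with the DMID Pediatric Toxicity Tables (November 2007 version). Patients were followed for 28 days after randomisation.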

In the case of `CS(=O)(=O)CCCn1c(Cn2c(=O)n(CC(F)(F)F)c3ccncc32)cc2cc(Cl)ccc21` [JNJ-53718678], the “Hemoglobin Grade 1 (treatment-emergent worst toxicity grade)” value (All cohorts, n=37) is reported as 2 (5) no. (%), the “Hemoglobin Grade 2 (treatment-emergent worst toxicity grade)” value (All cohorts, n=37) is reported as 1 (3) no. (%) and the “Hyperkalemia Grade 1 (treatment-emergent worst toxicity grade)” value (All cohorts, n=37) is reported as 10 (27) no. (%). The “Hyperkalemia Grade 2 (treatment-emergent worst toxicity grade)” value (All cohorts, n=37) was 2 (5) no. (%), the “Hypoglycemia Grade 1 (treatment-emergent worst toxicity grade)” value (All cohorts, n=37) was 3 (8) no. (%) and the “Hyponatremia Grade 2 (treatment-emergent worst toxicity grade)” value (All cohorts, n=37) was 3 (8) no. (%). The “Eosinophils/leukocytes: Above (treatment-emergent nongraded abnormality)” value (All, n=26) was 7 (27) no. (%), the “Eosinophils/leukocytes: Below (treatment-emergent nongraded abnormality)” value (All, n=26) was 1 (4) no. (%) and the “Lymphocytes/leukocytes: Above (treatment-emergent nongraded abnormality)” value (All, n=26) was 6 (23) no. (%). For the same molecule, the “Lymphocytes/leukocytes: Below (treatment-emergent nongraded abnormality)” value (All, n=26) was 1 (4) no. (%), the “Monocytes/leukocytes: Above (treatment-emergent nongraded abnormality)” value (All, n=26) was 5 (19) no. (%) and the “Monocytes/leukocytes: Below (treatment-emergent nongraded abnormality)” value (All, n=26) was 3 (12) no. (%). The “Neutrophils/leukocytes: Above (treatment-emergent nongraded abnormality)” value (All, n=26) was 1 (4) no. (%), the “Neutrophils/leukocytes: Below (treatment-emergent nongraded abnormality)” value (All, n=26) was 6 (23) no. (%) and the “Urea: Above (treatment-emergent nongraded abnormality)” value (All, n=33) was 1 (3) no. (%). For the same molecule, the “Urea: Below (treatment-emergent nongraded abnormality)” value (All, n=33) was 5 (15) no. (%), the “Bicarbonate: Above (treatment-emergent nongraded abnormality)” value (All, n=35) was 3 (9) no. (%) and the “Bicarbonate: Below (treatment-emergent nongraded abnormality)” value (All, n=35) was 6 (17) no. (%). For the same molecule, the “Eosinophils: Above (treatment-emergent nongraded abnormality)” value (All, n=35) was 7 (20) no. (%), the “Eosinophils: Below (treatment-emergent nongraded abnormality)” value (All, n=35) was 0 no. (%) and the “Lymphocytes: Above (treatment-emergent nongraded abnormality)” value (All, n=36) was 6 (17) no. (%). For the same molecule, the “Lymphocytes: Below (treatment-emergent nongraded abnormality)” value (All, n=36) was 0 no. (%), the “Alkaline phosphatase: Above (treatment-emergent nongraded abnormality)” value (All, n=37) was 2 (5) no. (%) and the “Alkaline phosphatase: Below (treatment-emergent nongraded abnormality)” value (All, n=37) was 3 (8) no. (%). The “Chloride: Above (treatment-emergent nongraded abnormality)” value (All, n=37) was 5 (14) no. (%), the “Chloride: Below (treatment-emergent nongraded abnormality)” value (All, n=37) was 1 (3) no. (%) and the “Erythrocytes: Above (treatment-emergent nongraded abnormality)” value (All, n=37) was 4 (11) no. (%). The “Erythrocytes: Below (treatment-emergent nongraded abnormality)” value (All, n=37) was 3 (8) no. (%), the “Leukocytes: Above (treatment-emergent nongraded abnormality)” value (All, n=37) was 6 (16) no. (%) and the “Eosinophils/leukocytes: Above (treatment-emergent nongraded abnormality)” value (High (cohorts 1d,2c,3c), n=4) was 1 (25) no. (%). For the same molecule, the “Eosinophils/leukocytes: Below (treatment-emergent nongraded abnormality)” value (High (cohorts 1d,2c,3c), n=4) was 0 no. (%), the “Lymphocytes/leukocytes: Above (treatment-emergent nongraded abnormality)” value (High (cohorts 1d,2c,3c), n=4) was 1 (25) no. (%) and the “Lymphocytes/leukocytes: Below (treatment-emergent nongraded abnormality)” value (High (cohorts 1d,2c,3c), n=4) was 0 no. (%). For the same molecule, the “Monocytes/leukocytes: Above (treatment-emergent nongraded abnormality)” value (High (cohorts 1d,2c,3c), n=4) was 0 no. (%), the “Monocytes/leukocytes: Below (treatment-emergent nongraded abnormality)” value (High (cohorts 1d,2c,3c), n=4) was 0 no. (%) and the “Neutrophils/leukocytes: Above (treatment-emergent nongraded abnormality)” value (High (cohorts 1d,2c,3c), n=4) was 0 no. (%). For the same molecule, the “Neutrophils/leukocytes: Below (treatment-emergent nongraded abnormality)” value (High (cohorts 1d,2c,3c), n=4) was 0 no. (%), the “Bicarbonate: Above (treatment-emergent nongraded abnormality)” value (High (cohorts 1d,2c,3c), n=8) was 0 no. (%) and the “Bicarbonate: Below (treatment-emergent nongraded abnormality)” value (High (cohorts 1d,2c,3c), n=8) was 3 (38) no. (%). For the same molecule, the “Eosinophils: Above (treatment-emergent nongraded abnormality)” value (High (cohorts 1d,2c,3c), n=8) was 0 no. (%), the “Eosinophils: Below (treatment-emergent nongraded abnormality)” value (High (cohorts 1d,2c,3c), n=8) was 0 no. (%) and the “Alkaline phosphatase: Above (treatment-emergent nongraded abnormality)” value (High (cohorts 1d,2c,3c), n=9) was 0 no. (%). For the same molecule, the “Alkaline phosphatase: Below (treatment-emergent nongraded abnormality)” value (High (cohorts 1d,2c,3c), n=9) was 0 no. (%), the “Chloride: Above (treatment-emergent nongraded abnormality)” value (High (cohorts 1d,2c,3c), n=9) was 0 no. (%) and the “Chloride: Below (treatment-emergent nongraded abnormality)” value (High (cohorts 1d,2c,3c), n=9) was 0 no. (%). The “Erythrocytes: Above (treatment-emergent nongraded abnormality)” value (High (cohorts 1d,2c,3c), n=9) was 0 no. (%), the “Erythrocytes: Below (treatment-emergent nongraded abnormality)” value (High (cohorts 1d,2c,3c), n=9) was 1 (11) no. (%) and the “Hemoglobin Grade 1 (treatment-emergent worst toxicity grade)” value (High (cohorts 1d,2c,3c), n=9) was 0 no. (%). The “Hemoglobin Grade 2 (treatment-emergent worst toxicity grade)” value (High (cohorts 1d,2c,3c), n=9) was 0 no. (%), the “Hyperkalemia Grade 1 (treatment-emergent worst toxicity grade)” value (High (cohorts 1d,2c,3c), n=9) was 1 (11) no. (%) and the “Hyperkalemia Grade 2 (treatment-emergent worst toxicity grade)” value (High (cohorts 1d,2c,3c), n=9) was 1 (11) no. (%). The “Hypoglycemia Grade 1 (treatment-emergent worst toxicity grade)” value (High (cohorts 1d,2c,3c), n=9) was 3 (33) no. (%), the “Hyponatremia Grade 2 (treatment-emergent worst toxicity grade)” value (High (cohorts 1d,2c,3c), n=9) was 1 (11) no. (%) and the “Leukocytes: Above (treatment-emergent nongraded abnormality)” value (High (cohorts 1d,2c,3c), n=9) was 3 (33) no. (%). For the same molecule, the “Lymphocytes: Above (treatment-emergent nongraded abnormality)” value (High (cohorts 1d,2c,3c), n=9) was 1 (11) no. (%), the “Lymphocytes: Below (treatment-emergent nongraded abnormality)” value (High (cohorts 1d,2c,3c), n=9) was 0 no. (%) and the “Urea: Above (treatment-emergent nongraded abnormality)” value (High (cohorts 1d,2c,3c), n=9) was 0 no. (%). The “Urea: Below (treatment-emergent nongraded abnormality)” value (High (cohorts 1d,2c,3c), n=9) was 0 no. (%), the “Eosinophils/leukocytes: Above (treatment-emergent nongraded abnormality)” value (Low (cohorts 1a,2a,3a), n=9) was 2 (22) no. (%) and the “Eosinophils/leukocytes: Below (treatment-emergent nongraded abnormality)” value (Low (cohorts 1a,2a,3a), n=9) was 0 no. (%). The “Lymphocytes/leukocytes: Above (treatment-emergent nongraded abnormality)” value (Low (cohorts 1a,2a,3a), n=9) was 2 (22) no. (%), the “Lymphocytes/leukocytes: Below (treatment-emergent nongraded abnormality)” value (Low (cohorts 1a,2a,3a), n=9) was 0 no. (%) and the “Monocytes/leukocytes: Above (treatment-emergent nongraded abnormality)” value (Low (cohorts 1a,2a,3a), n=9) was 2 (22) no. (%). The “Monocytes/leukocytes: Below (treatment-emergent nongraded abnormality)” value (Low (cohorts 1a,2a,3a), n=9) was 2 (22) no. (%), the “Neutrophils/leukocytes: Above (treatment-emergent nongraded abnormality)” value (Low (cohorts 1a,2a,3a), n=9) was 0 no. (%) and the “Neutrophils/leukocytes: Below (treatment-emergent nongraded abnormality)” value (Low (cohorts 1a,2a,3a), n=9) was 3 (33) no. (%). The “Urea: Above (treatment-emergent nongraded abnormality)” value (Low (cohorts 1a,2a,3a), n=9) was 1 (11) no. (%), the “Urea: Below (treatment-emergent nongraded abnormality)” value (Low (cohorts 1a,2a,3a), n=9) was 1 (11) no. (%) and the “Bicarbonate: Above (treatment-emergent nongraded abnormality)” value (Low (cohorts 1a,2a,3a), n=11) was 1 (9) no. (%). For the same molecule, the “Bicarbonate: Below (treatment-emergent nongraded abnormality)” value (Low (cohorts 1a,2a,3a), n=11) was 0 no. (%), the “Alkaline phosphatase: Above (treatment-emergent nongraded abnormality)” value (Low (cohorts 1a,2a,3a), n=12) was 1 (8) no. (%) and the “Alkaline phosphatase: Below (treatment-emergent nongraded abnormality)” value (Low (cohorts 1a,2a,3a), n=12) was 0 no. (%). The “Chloride: Above (treatment-emergent nongraded abnormality)” value (Low (cohorts 1a,2a,3a), n=12) was 1 (8) no. (%) and the “Chloride: Below (treatment-emergent nongraded abnormality)” value (Low (cohorts 1a,2a,3a), n=12) was 0 no. (%).
